Source: paper PMC6136146 (Clinical genitourinary cancer, 2018)
“Also recorded” adds a separate entry of the source. Numbered stars: 1 amine (or outer) side, 2 acyl side, 3 side chain; on linkers, the order of the positions; unused ones are H or OH. Square brackets hold non-standard residues; d marks the D form. Side chains are listed from the residue outwards. Peptide text beside a SMILES is read from it. * marks the point of attachment. Ethylenediamine = C(CN[*:2])N[*:1]; Hyp = O=C(O)[C@@H]1C[C@@H](O)CN1; Phg = N[C@H](C(=O)O)c1ccccc1; CO = O=C([*:1])[*:2]; Bn = c1ccc(C*)cc1

How the values were obtained:
mCRPC = details: no different between the 2 arms; cited from earlier work
[1] = Docetaxel pharmacokinetics; assay type: in vivo, human; details: docetaxel 75 mg/m2 intravenously, coadministration of SOM230; single-agent docetaxel PK not done
[2] = tested on: patients with metastatic castrate-resistant prostate cancer (mCRPC); assay: Phase I dose escalation: dose-limiting toxicity, MTD and toxicities; assay type: in vivo, human
[3] = Pasireotide pharmacokinetics, radioimmunoassay with I-125-pasireotide; assay type: in vivo, human; details: intramuscular every 28 days
Summary of the method: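 Competitive radioimmunoassay on patient samples: samples or standards incubated with I-125-pasireotide tracer and antiserum; immune complexes captured on anti-rabbit-coated magnetic beads, unbound fraction washed away, bound radioactivity read in gamma counter. Dosing: long-acting IM injection every 28 days at 40, 60 or 80 mg, with docetaxel 75 mg/m2 IV every 21 days and prednisone 5 mg orally twice daily.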

sst2 = details: extremely high affinity compared to octreotide; cited from earlier work
sst3 = details: extremely high affinity compared to octreotide; cited from earlier work
sst5 = details: extremely high affinity compared to octreotide; cited from earlier work
PC3 cells = details: cited from earlier work
DU145 cells = details: cited from earlier work
sst1 = details: extremely high affinity compared to octreotide; cited from earlier work
[4] = 60 mg dose level, 12 patients evaluated, number of patients

Structure (SMILES): C[C@]12CC[C@@H]3c4ccc(OC(=O)N(CCCl)CCCl)cc4CC[C@H]3[C@@H]1CC[C@@H]2O [estramustine]
- Median OS (mCRPC): 18 months

Structure (SMILES): CC(=O)O[C@@]12CO[C@@H]1C[C@H](O)[C@@]1(C)C(=O)[C@H](O)C3=C(C)[C@@H](OC(=O)[C@H](O)[C@@H](NC(=O)OC(C)(C)C)c4ccccc4)C[C@@](O)([C@@H](OC(=O)c4ccccc4)[C@H]21)C3(C)C [Docetaxel]
- Docetaxel clearance compared with the data reported in the literature [1]: 3- to 4 fold higher

Structure (SMILES): NCCCC[C@@H]1NC(=O)[C@@H](Cc2c[nH]c3ccccc23)NC(=O)[C@H](c2ccccc2)NC(=O)[C@@H]2C[C@@H](OC(=O)NCCN)CN2C(=O)[C@H](Cc2ccccc2)NC(=O)[C@H](Cc2ccc(OCc3ccccc3)cc2)NC1=O [Pasireotide] (cyclo([Hyp]([CO-Ethylenediamine])[Phg][dW]KY(Bn)F))
- Dehydration, Grade 1 [2, 4]: 0 n
- Dehydration, Grade 2 [2, 4]: 0 n
- Dehydration, Grade 3 [2, 4]: 1 n
- Dehydration, Grade 4 [2, 4]: 0 n
- Diarrhea, Grade 1 [2, 4]: 2 n
- Diarrhea, Grade 2 [2, 4]: 1 n
- Diarrhea, Grade 3 [2, 4]: 0 n
- Diarrhea, Grade 4 [2, 4]: 0 n
- Dry Mouth, Grade 1 [2, 4]: 1 n
- Dry Mouth, Grade 2 [2, 4]: 0 n
- Dry Mouth, Grade 3 [2, 4]: 0 n
- Dry Mouth, Grade 4 [2, 4]: 0 n
- Electrocardiogram QT Corrected Interval Prolong, Grade 1 [2, 4]: 0 n
- Electrocardiogram QT Corrected Interval Prolong, Grade 2 [2, 4]: 1 n
- Electrocardiogram QT Corrected Interval Prolong, Grade 3 [2, 4]: 0 n
- Electrocardiogram QT Corrected Interval Prolong, Grade 4 [2, 4]: 0 n
- Hyperglycemia, Grade 1 [2, 4]: 0 n
- Hyperglycemia, Grade 2 [2, 4]: 0 n
- Hyperglycemia, Grade 3 [2, 4]: 3 n
- Hyperglycemia, Grade 4 [2, 4]: 0 n
- Hyperkalemia, Grade 1 [2, 4]: 0 n
- Hyperkalemia, Grade 2 [2, 4]: 1 n
- Hyperkalemia, Grade 3 [2, 4]: 0 n
- Hyperkalemia, Grade 4 [2, 4]: 0 n
- Hypertension, Grade 1 [2, 4]: 0 n
- Hypertension, Grade 2 [2, 4]: 0 n
- Hypertension, Grade 3 [2, 4]: 2 n
- Hypertension, Grade 4 [2, 4]: 0 n
- Hyponatremia, Grade 1 [2, 4]: 0 n
- Hyponatremia, Grade 2 [2, 4]: 0 n
- Hyponatremia, Grade 3 [2, 4]: 1 n
- Hyponatremia, Grade 4 [2, 4]: 0 n
- Hypophosphatemia, Grade 1 [2, 4]: 0 n
- Hypophosphatemia, Grade 2 [2, 4]: 0 n
- Hypophosphatemia, Grade 3 [2, 4]: 3 n
- Hypophosphatemia, Grade 4 [2, 4]: 0 n
- Hypotension, Grade 1 [2, 4]: 0 n
- Hypotension, Grade 2 [2, 4]: 0 n
- Hypotension, Grade 3 [2, 4]: 1 n
- Hypotension, Grade 4 [2, 4]: 0 n
- Injection Site Reaction, Grade 1 [2, 4]: 1 n
- Injection Site Reaction, Grade 2 [2, 4]: 0 n
- Injection Site Reaction, Grade 3 [2, 4]: 0 n
- Injection Site Reaction, Grade 4 [2, 4]: 0 n
- Rash Acneiform, Grade 1 [2, 4]: 1 n
- Rash Acneiform, Grade 2 [2, 4]: 0 n
- Rash Acneiform, Grade 3 [2, 4]: 0 n
- Rash Acneiform, Grade 4 [2, 4]: 0 n
- Urinary Frequency, Grade 1 [2, 4]: 1 n
- Urinary Frequency, Grade 2 [2, 4]: 0 n
- Urinary Frequency, Grade 3 [2, 4]: 0 n
- Urinary Frequency, Grade 4 [2, 4]: 0 n
- Grade 4 or 5 toxicities ([2]; 60 mg dose, twelve patients evaluated): None of the patients experienced Grade 4 or 5 toxicities
- Dose-limiting toxicities observed ([2]; 80-mg dose level of pasireotide): Grade 4 hyperglycemia unresponsive to therapy and Grade 4 neutropenia lasting for > 7 days in 1 patient each; also recorded: One patient had Grade 4 amylase elevation and the other had Grade 3 hyperglycemia requiring hospitalization
- Hospitalizations because of hyperglycemia probably or definitely related to SOM230 ([2]; in vivo): Three
- Steady state established in most patients [3]: ≤ 57 days
- Binding to sst2 (sst2): binds
- Binding to sst3 (sst3): binds
- Binding to sst5 (sst5): binds
- Growth factor secretion in PC3 cells (PC3 cells): reduced secretion of stem cell factor and platelet-derived growth factor
- Growth factors in DU145 cells (DU145 cells): decreased transforming growth factor-β and basic fibroblast growth factor
- Binding to sst1 (sst1): binds
